This is an account of results in ChEMBL document CHEMBL1921800, “Molecular modeling: a search for a calpain inhibitor as a new treatment for cataractogenesis” (J Med Chem, 2011).

pIC50: −log10 of the molar value. Residues, ends and D or L forms follow the SMILES beside them. *: point of attachment. Tos = Cc1ccc(S(=O)(=O)*)cc1; Ms = CS(=O)(=O)*

Assay [1] has as its target T1, Calpain-2 catalytic subunit (Homo sapiens, UniProt P17655).
T1 sequence (P17655 whole entry): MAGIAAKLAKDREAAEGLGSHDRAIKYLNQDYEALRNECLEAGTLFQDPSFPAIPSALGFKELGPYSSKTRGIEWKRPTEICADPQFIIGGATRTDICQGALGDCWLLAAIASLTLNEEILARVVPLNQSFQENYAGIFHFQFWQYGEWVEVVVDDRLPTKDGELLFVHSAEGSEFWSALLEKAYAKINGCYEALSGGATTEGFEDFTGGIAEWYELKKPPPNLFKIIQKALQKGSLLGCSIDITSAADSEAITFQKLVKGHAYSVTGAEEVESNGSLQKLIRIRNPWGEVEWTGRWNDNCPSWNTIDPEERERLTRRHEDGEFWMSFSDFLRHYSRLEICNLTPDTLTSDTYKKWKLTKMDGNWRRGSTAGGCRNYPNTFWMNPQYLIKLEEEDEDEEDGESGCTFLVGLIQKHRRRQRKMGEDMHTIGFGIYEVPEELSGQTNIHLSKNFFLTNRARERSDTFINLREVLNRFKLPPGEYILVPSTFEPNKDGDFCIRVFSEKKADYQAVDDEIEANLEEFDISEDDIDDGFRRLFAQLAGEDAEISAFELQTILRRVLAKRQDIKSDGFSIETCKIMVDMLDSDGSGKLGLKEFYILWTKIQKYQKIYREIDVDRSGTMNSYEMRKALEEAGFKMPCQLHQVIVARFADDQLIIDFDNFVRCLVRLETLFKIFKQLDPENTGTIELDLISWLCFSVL
The experiment in a line: Inhibition of CAPN2 using BODIPY-labeled casein substrate by fluorometric analysis. In short, it runs like this:
(§1)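 Quenched fluorogenic substrate: casein labelled with BODIPY (4,4-difluoro-5,7-dimethyl-4-bora-3a,4a-diaza-s-indacene-3-propionic acid). Proteolysis relieves the quenching, and the resulting rise in fluorescence is the read-out. IC50 was determined with an established protocol at the Lincoln University laboratory.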

Assay [2] addresses T2, Calpain-1 catalytic subunit (Rattus norvegicus, UniProt P97571).
T2 sequence (P97571 whole entry): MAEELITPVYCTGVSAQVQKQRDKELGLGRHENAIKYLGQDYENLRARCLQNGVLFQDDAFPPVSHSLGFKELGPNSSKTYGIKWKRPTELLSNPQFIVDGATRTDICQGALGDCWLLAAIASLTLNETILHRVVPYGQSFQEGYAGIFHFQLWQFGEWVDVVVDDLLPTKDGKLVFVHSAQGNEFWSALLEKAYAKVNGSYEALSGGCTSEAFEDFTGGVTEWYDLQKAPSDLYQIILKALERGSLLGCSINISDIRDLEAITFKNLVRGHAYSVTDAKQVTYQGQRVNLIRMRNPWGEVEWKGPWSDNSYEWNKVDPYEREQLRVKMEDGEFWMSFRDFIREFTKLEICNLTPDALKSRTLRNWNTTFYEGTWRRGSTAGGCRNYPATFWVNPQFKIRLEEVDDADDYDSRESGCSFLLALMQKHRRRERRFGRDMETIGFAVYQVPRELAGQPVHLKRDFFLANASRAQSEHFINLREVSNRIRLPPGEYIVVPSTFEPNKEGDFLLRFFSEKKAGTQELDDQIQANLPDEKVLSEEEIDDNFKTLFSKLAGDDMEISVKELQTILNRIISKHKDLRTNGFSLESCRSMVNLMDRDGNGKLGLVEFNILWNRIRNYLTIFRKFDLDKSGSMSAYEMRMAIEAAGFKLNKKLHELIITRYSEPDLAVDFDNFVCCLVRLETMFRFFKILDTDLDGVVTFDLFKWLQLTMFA
Put plainly: Inhibition of rat CAPN1 using BODIPY-labeled casein substrate by fluorometric analysis.

The nature of assay [3]: Inhibition of ovine CAPN2 using BODIPY-labeled casein substrate by fluorometric analysis. More on the design: species or system Ovis aries. In short, it runs like this:
as §1

Assay [4] is described as follows: Inhibition of ovine CAPN1 using BODIPY-labeled casein substrate by fluorometric analysis. Also noted: species or system Ovis aries. The method in brief: as §1

One may read the pIC50 as −log10 of the IC50, conventionally taken in molar units. Low readings indicate a large IC50, high ones a small IC50. In the case of `CC(C)C[C@@H]1NC(=O)[C@@H](NC(=O)OCc2ccccc2)Cc2ccc(cc2)OCCC[C@@H](C=O)NC1=O`, the pIC50 in assay [1] was 6.07. `CC(C)C[C@@H]1NC(=O)[C@@H](NC(=O)OCc2ccccc2)Cc2ccc(cc2)OCCC[C@@H](CO)NC1=O` gave a pIC50 in assay [1] of 4.51. The compound `CC(C)[C@@H]1NC(=O)[C@@H](NC(=O)OCc2ccccc2)Cc2ccc(cc2)OCCCC[C@@H](C=O)NC1=O` had a pIC50 in assay [1] of 7.07.

`CC(C)C[C@@H]1NC(=O)[C@@H](NC(=O)OCc2ccccc2)Cc2ccc(cc2)OCCCCSC[C@@H](C=O)NC1=O` showed a pIC50 in assay [1] of 6.00. On to `CC(C)C[C@@H]1NC(=O)[C@@H](NC(=O)OCc2ccccc2)Cc2ccc(cc2)OCCCCSC[C@@H](CO)NC1=O`, for which the pIC50 in assay [1] was 4.55.

In assay [2], `CC(C)C[C@@H](C=O)NC(=O)[C@@H](NS(=O)(=O)c1ccc2ccccc2c1)C(C)C` gave a pIC50 of 8.00. The same measure, in the same setting: the figure for `CC(C)[C@H](NS(=O)(=O)c1ccc2ccccc2c1)C(=O)N[C@H](C=O)Cc1ccccc1` is 7.85; for `CC(C)[C@H](NS(=O)(=O)c1ccc(F)cc1)C(=O)N[C@H](C=O)Cc1ccccc1` it is 7.57; for `CC(C)[C@H](NS(=O)(=O)c1ccc(F)cc1)C(=O)N[C@H](C=O)Cc1c[nH]c2ccccc12` it is 7.64. As for `CC(C)[C@H](NS(=O)(=O)c1ccc(F)cc1)C(=O)N[C@@H](C)C=O`, the pIC50 in assay [2] was 6.20. In assay [2], `CC(C)C[C@@H](C=O)NC(=O)[C@@H](NS(=O)(=O)c1ccc(Cl)cc1)C(C)C` had a pIC50 of 7.51. In turn, `CC(C)[C@H](NS(=O)(=O)c1ccc(Cl)cc1)C(=O)N[C@H](C=O)Cc1ccccc1` had a pIC50 in assay [2] of 7.85. In the case of `CC(C)[C@H](NS(=O)(=O)c1ccc(Cl)cc1)C(=O)N[C@H](C=O)Cc1c[nH]c2ccccc12`, the pIC50 in assay [2] is 7.89. With `CCC[C@H](NS(=O)(=O)c1ccc(F)cc1)C(=O)N[C@H](C=O)CC(C)C`, the pIC50 in assay [2] is 6.89.

Turning to `CCCC[C@H](NS(=O)(=O)c1ccc(F)cc1)C(=O)N[C@H](C=O)CC(C)C`, in assay [2], the pIC50 was 6.59. In assay [2], `CC(C)C[C@@H](C=O)NC(=O)[C@H](C(C)C)N(C)S(=O)(=O)c1ccc(F)cc1` showed a pIC50 of 4.68. For `CC(C)C[C@@H](C=O)NC(=O)[C@@H](NS(=O)(=O)c1ccc(F)cc1)C(C)C`, the negative-log IC50 (pIC50) in assay [3] is 7.10; in assay [4] it was 6.89. For the compound `CC(C)C[C@@H](C=O)NC(=O)[C@@H](NC(=O)c1ccc[nH]1)C(C)C`, the pIC50 is 6.50 in assay [3] and 6.19 in assay [4]. Regarding `CC(C)C[C@@H](C=O)NC(=O)[C@@H](NC(=O)c1ccco1)C(C)C`, the pIC50 in assay [3] is 6.87; in assay [4], 6.10. As to `CC(C)C[C@@H](C=O)NC(=O)[C@@H](NC(=O)c1cccs1)C(C)C`, the pIC50 was 7.00 in assay [3] and 6.17 in assay [4]. As to `CC(C)C[C@@H](C=O)NC(=O)[C@@H](NC(=O)c1ccc(C=O)o1)C(C)C`, the values for the pIC50 in assay [3] and in assay [4] were 7.00 and 6.02, respectively.

In the case of `CC(C)C[C@@H](C=O)NC(=O)[C@@H](NC(=O)c1ccc(C=O)s1)C(C)C`, the pIC50 in assay [3] was 7.07; in assay [4], 6.36. With `Cc1ccc(C(=O)N[C@H](C(=O)N[C@H](C=O)CC(C)C)C(C)C)[nH]1`, the pIC50 in assay [3] was 6.96; in assay [4], 6.47.

On to `COC(=O)c1ccc(C(=O)N[C@H](C(=O)N[C@H](C=O)CC(C)C)C(C)C)[nH]1`, for which the pIC50 in assay [3] was 6.85; in assay [4], 6.54. With `CC(C)C[C@@H](C=O)NC(=O)[C@@H](NC(=O)c1cc(C=O)c[nH]1)C(C)C`, the results for the pIC50 in assay [3] and in assay [4] were 7.00 and 6.28, respectively.

Turning to `CC(C)C[C@@H](C=O)NC(=O)[C@@H](NC(=O)c1ccc(C=O)[nH]1)C(C)C`, the pIC50 in assay [3] was 7.60; in assay [4], 6.54.

As to `CC(C)C[C@@H](C=O)NC(=O)[C@@H](NC(=O)c1ccc(C=O)n1C)C(C)C`, the pIC50 in assay [3] and in assay [4] was 6.82 in each case. In assay [2], `CC(C)C[C@@H](C=O)NC(=O)[C@@H](NS(C)(=O)=O)C(C)C` (Ms-Val-Leu-aldehyde) had a pIC50 of 6.08. With `Cc1ccc(S(=O)(=O)N[C@H](C(=O)N[C@H](C=O)CC(C)C)C(C)C)cc1` (Tos-Val-Leu-aldehyde), in assay [2], the pIC50 was 7.55.

The compound `Cc1ccc(S(=O)(=O)N[C@H](C(=O)N[C@H](C=O)Cc2ccccc2)C(C)C)cc1` (Tos-Val-Phe-aldehyde) had a pIC50 in assay [2] of 7.74.
